Data from ChEMBL document CHEMBL1268928, “Design and synthesis of novel pyrimidine hydroxamic acid inhibitors of histone deacetylases” (Bioorg Med Chem Lett, 2010).
Values belong to the molecule of their own block, whether it stands above or below them.

What was measured:
HCT-116 [1] = experiment: cells; format: functional; conditions: Homo sapiens, HCT-116, 72 h
HeLa [2] = experiment: Growth inhibition of human HeLa cells at 10 uM after 72 hrs by SRB assay; format: functional; conditions: read-out: GI
U-937 = experiment: cells; format: functional; conditions: Homo sapiens, U-937, 72 h
Histone deacetylase = experiment: Inhibition of HDAC in human HeLa cell nuclear extracts by fluorimetric assay; format: protein assay
HuT78 = experiment: cells; format: functional; conditions: Homo sapiens, HuT78, 72 h
[3] = Drug level in tumor of human HCT116 cells xenografted in CrTac:NCr-Fox1 (nu) athymic mouse at 50 mg/kg, po qd for 16 days measured after 1 hr; format: ADME, organism-based, Neoplasm, HCT-116; set-up: dose 50 mg/kg, route oral; conditions: in vivo
How it was run: (§1)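 Tissue levels measured in female athymic mice bearing bilateral HCT116 xenografts after oral 50 mg/kg once daily for 16 days. Sampled at 0.5, 1 and 4 h post dose. Plasma is reported in nM; tumour and spleen in nmol/kg. The 1 h values are the mean of three samples; 0.5 and 4 h values are means of two.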

[4] = Drug level in plasma of human HCT116 cells xenografted in CrTac:NCr-Fox1 (nu) athymic mouse at 50 mg/kg, po qd for 16 days measured after 4 hrs; format: ADME, organism-based, HCT-116; set-up: dose 50 mg/kg, route oral; conditions: read-out: Drug uptake
How it was run: as §1

HeLa [5] = experiment: cells; format: functional; conditions: Homo sapiens, 72 h
Cytochrome P450 2C19 = Cytochrome P450 2C19 (Homo sapiens, UniProt P33261); experiment: Inhibition of CYP2C19 at 50 uM; format: ADME
HCT-116 [6] = experiment: Antitumor activity against human HCT116 cells xenografted in CrTac:NCr-Fox1 (nu) athymic mouse assessed as tumor weight at 50 mg/kg, po qd for 16 days relative to untreated control; format: functional
How it was run: (§2)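 Female athymic mice (n = 14) bearing established bilateral HCT116 colon carcinoma xenografts; oral dosing once daily for 16 days at 50 mg/kg. Read-outs are final tumour weight and mean tumour volume, each relative to control. Body weight was monitored.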

Cytochrome P450 2A6 = biological target: T1, Cytochrome P450 2A6 (Homo sapiens, UniProt P11509); experiment: Inhibition of CYP2A6 at 50 uM; format: ADME
T1 sequence (P11509 whole entry): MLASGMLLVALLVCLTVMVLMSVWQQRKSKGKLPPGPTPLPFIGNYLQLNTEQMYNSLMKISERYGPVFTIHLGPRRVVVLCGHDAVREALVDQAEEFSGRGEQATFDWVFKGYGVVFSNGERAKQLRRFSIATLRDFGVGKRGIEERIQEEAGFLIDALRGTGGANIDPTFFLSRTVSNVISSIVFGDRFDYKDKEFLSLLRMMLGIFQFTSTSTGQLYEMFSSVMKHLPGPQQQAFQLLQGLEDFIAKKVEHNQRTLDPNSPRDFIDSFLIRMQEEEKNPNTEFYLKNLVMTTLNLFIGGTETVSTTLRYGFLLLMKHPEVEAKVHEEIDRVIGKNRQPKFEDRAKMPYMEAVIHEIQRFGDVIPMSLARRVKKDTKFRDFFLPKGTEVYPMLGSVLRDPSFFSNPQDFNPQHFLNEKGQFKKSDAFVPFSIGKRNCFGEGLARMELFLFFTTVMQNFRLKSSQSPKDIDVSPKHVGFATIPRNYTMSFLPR

[7] = Cmax in CD1 mouse spleen at 3 mg/kg, po or 1 mg/kg, iv; format: ADME, organism-based
How it was run: (§3)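 Cassette PK study in CD1 mice, dosed 3 mg/kg po and 1 mg/kg iv. Cmax was measured in plasma and spleen, and oral bioavailability F was derived.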

[8] = Apparent permeability of the compound by PAMPA assay; format: ADME
[9] = Permeability from basolateral to apical side in human Caco-2 cells; format: ADME, cell-based; conditions: read-out: permeability
Cytochrome P450 1A2 = biological target: T2, Cytochrome P450 1A2 (Homo sapiens, UniProt P05177); experiment: Inhibition of CYP1A2 at 50 uM; format: ADME
T2 sequence (P05177 whole entry): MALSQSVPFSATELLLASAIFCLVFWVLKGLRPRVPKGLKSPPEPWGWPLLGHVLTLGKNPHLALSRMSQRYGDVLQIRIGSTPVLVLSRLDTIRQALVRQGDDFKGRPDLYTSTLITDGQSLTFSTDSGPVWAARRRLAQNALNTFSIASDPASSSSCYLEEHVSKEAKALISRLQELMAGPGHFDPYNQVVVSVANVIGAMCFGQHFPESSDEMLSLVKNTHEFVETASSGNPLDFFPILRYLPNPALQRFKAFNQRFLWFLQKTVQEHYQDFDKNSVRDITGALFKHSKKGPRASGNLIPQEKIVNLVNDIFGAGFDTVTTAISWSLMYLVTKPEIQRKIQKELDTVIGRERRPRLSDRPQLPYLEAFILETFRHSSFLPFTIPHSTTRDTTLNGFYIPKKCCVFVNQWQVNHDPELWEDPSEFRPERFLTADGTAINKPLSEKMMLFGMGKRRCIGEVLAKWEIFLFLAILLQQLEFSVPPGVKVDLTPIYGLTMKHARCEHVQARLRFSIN

[10] = Oral bioavailability in CD1 mouse at 3 mg/kg; format: ADME, organism-based; conditions: in vivo
How it was run: as §3

[11] = Drug level in tumor of human HCT116 cells xenografted in CrTac:NCr-Fox1 (nu) athymic mouse at 50 mg/kg, po qd for 16 days measured after 0.5 hrs; format: ADME, organism-based, Neoplasm, HCT-116; set-up: dose 50 mg/kg, route oral; conditions: in vivo
How it was run: as §1

Cytochrome P450 2D6 = Cytochrome P450 2D6 (Homo sapiens, UniProt P10635); experiment: Inhibition of CYP2D6 at 50 uM; format: ADME
[12] = Metabolic stability in human liver microsomes at 10 uM after 30 mins; format: ADME, Microsome; conditions: read-out: Stability
How it was run: (§4)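 Compound at 10 µM incubated with human or mouse liver microsomes. Read-out is the percentage of parent remaining after 30 min.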

Spleen [13] = experiment: Drug level in spleen of human HCT116 cells xenografted in CrTac:NCr-Fox1 (nu) athymic mouse at 50 mg/kg, po qd for 16 days measured after 4 hrs; format: ADME, organism-based, HCT-116; set-up: dose 50 mg/kg, route oral; conditions: in vivo
How it was run: as §1

[14] = Metabolic stability in mouse liver microsomes at 10 uM after 30 mins; format: ADME, Microsome; conditions: read-out: Stability
How it was run: as §4

Spleen [15] = experiment: Drug level in spleen of human HCT116 cells xenografted in CrTac:NCr-Fox1 (nu) athymic mouse at 50 mg/kg, po qd for 16 days measured after 1 hr; format: ADME, organism-based, HCT-116; set-up: dose 50 mg/kg, route oral; conditions: in vivo
How it was run: as §1

[16] = biological target: Voltage-gated inwardly rectifying potassium channel KCNH2 (Homo sapiens, UniProt Q12809); experiment: Inhibition of human ERG channel
[17] = Drug level in plasma of human HCT116 cells xenografted in CrTac:NCr-Fox1 (nu) athymic mouse at 50 mg/kg, po qd for 16 days measured after 1 hr; format: ADME, organism-based, HCT-116; set-up: dose 50 mg/kg, route oral; conditions: read-out: Drug uptake
How it was run: as §1

Spleen [18] = experiment: Drug level in spleen of human HCT116 cells xenografted in CrTac:NCr-Fox1 (nu) athymic mouse at 50 mg/kg, po qd for 16 days measured after 0.5 hrs; format: ADME, organism-based, HCT-116; set-up: dose 50 mg/kg, route oral; conditions: in vivo
How it was run: as §1

[19] = Cmax in CD1 mouse plasma at 3 mg/kg, po or 1 mg/kg, iv; format: ADME, organism-based
How it was run: as §3

HCT-116 [20] = experiment: Antitumor activity against human HCT116 cells xenografted in CrTac:NCr-Fox1 (nu) athymic mouse assessed as tumor volume at 50 mg/kg, po qd for 16 days relative to untreated control; format: functional
How it was run: as §2

Mus musculus [21] = experiment: Inhibition of HDAC in human HCT116 cells xenografted CrTac:NCr-Fox1 (nu) athymic mouse assessed as increase in histone H3 acetylation at 50 mg/kg, po qd for 16 days measured 4 hrs post dose by Western blot relative to untreated control; format: functional, HCT-116
How it was run: (§5)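 Female athymic nude mice bearing established bilateral HCT116 colon carcinoma xenografts (n = 14), dosed orally once daily for 16 days at 50 mg/kg. Tumour tissue taken after the final dose; histone H3 acetylation by Western blot with anti-acetylated H3 antibody. Band intensity by densitometry, normalised to GAPDH, and expressed as % of DMSO controls. One animal per value, n = 1–3.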

Cytochrome P450 3A4 = Cytochrome P450 3A4 (Homo sapiens, UniProt P08684); experiment: Inhibition of CYP3A4 at 50 uM; format: ADME
Mus musculus [22] = experiment: Inhibition of HDAC in tumor tissue of human HCT116 cells xenografted CrTac:NCr-Fox1 (nu) athymic mouse assessed as increase in histone H3 acetylation at 50 mg/kg, po qd for 16 days measured 1 hr post dose by Western blot relative to untreated control; format: functional, HCT-116
How it was run: as §5

[23] = Drug level in tumor of human HCT116 cells xenografted in CrTac:NCr-Fox1 (nu) athymic mouse at 50 mg/kg, po qd for 16 days measured after 4 hrs; format: ADME, organism-based, Neoplasm, HCT-116; set-up: dose 50 mg/kg, route oral; conditions: in vivo
How it was run: as §1

Cytochrome P450 2C8 = biological target: T3, Cytochrome P450 2C8 (Homo sapiens, UniProt P10632); experiment: Inhibition of CYP2C8 at 50 uM; format: ADME
T3 sequence (P10632 whole entry): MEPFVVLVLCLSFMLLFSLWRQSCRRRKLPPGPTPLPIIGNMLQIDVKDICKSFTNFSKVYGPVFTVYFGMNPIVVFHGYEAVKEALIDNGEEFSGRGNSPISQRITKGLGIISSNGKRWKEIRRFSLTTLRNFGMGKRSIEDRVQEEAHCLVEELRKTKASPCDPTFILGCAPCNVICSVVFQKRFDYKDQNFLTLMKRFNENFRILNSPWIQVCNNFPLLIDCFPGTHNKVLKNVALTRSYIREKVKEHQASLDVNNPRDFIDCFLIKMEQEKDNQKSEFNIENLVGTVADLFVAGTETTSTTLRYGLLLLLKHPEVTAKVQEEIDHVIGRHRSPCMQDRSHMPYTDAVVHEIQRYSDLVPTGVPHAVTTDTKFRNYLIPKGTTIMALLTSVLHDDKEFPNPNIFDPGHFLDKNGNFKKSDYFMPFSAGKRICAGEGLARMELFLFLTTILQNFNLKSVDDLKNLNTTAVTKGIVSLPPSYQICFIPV

Sequence of Cytochrome P450 2D6 (P10635 whole entry): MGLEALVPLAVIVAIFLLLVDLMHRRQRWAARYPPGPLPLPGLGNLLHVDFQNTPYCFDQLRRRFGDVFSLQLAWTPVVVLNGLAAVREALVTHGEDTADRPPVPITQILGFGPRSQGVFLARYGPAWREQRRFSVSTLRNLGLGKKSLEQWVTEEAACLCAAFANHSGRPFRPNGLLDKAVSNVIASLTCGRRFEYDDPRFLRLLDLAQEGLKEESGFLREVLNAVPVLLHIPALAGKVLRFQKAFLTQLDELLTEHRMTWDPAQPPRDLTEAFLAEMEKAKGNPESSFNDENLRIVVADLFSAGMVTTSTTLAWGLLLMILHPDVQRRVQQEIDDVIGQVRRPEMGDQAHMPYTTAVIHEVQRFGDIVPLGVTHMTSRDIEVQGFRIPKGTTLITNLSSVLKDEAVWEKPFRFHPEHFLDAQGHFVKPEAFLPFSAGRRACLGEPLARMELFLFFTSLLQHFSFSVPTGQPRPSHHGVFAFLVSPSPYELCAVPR
Sequence of Cytochrome P450 2C19 (P33261 whole entry): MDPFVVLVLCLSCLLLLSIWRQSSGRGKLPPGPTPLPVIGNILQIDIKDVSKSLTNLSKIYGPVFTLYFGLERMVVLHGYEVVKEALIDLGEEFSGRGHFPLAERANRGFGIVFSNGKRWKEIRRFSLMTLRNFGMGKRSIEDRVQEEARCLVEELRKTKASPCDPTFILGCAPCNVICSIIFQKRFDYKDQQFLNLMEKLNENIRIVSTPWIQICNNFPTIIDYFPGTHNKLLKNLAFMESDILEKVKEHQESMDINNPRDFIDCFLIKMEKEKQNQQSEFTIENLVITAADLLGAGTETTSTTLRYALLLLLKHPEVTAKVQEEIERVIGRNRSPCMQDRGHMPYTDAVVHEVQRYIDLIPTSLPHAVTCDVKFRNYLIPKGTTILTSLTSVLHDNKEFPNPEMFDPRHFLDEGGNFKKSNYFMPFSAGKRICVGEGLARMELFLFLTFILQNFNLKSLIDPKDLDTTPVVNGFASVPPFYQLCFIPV
Sequence of Cytochrome P450 3A4 (P08684 whole entry): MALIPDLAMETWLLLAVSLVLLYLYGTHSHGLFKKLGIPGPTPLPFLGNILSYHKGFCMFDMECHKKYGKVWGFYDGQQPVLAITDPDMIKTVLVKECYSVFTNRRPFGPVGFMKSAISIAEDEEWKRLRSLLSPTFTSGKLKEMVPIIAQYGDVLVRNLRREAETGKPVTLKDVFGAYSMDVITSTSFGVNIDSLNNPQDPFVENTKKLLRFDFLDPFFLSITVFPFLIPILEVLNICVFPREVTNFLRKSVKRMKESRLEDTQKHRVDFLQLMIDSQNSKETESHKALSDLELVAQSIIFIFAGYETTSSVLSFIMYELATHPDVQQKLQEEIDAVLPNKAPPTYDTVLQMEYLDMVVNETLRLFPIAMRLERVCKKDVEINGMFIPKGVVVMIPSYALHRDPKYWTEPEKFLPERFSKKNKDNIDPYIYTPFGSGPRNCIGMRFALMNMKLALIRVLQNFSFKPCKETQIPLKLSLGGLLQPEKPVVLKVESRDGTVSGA
Sequence of Voltage-gated inwardly rectifying potassium channel KCNH2 (Q12809 whole entry): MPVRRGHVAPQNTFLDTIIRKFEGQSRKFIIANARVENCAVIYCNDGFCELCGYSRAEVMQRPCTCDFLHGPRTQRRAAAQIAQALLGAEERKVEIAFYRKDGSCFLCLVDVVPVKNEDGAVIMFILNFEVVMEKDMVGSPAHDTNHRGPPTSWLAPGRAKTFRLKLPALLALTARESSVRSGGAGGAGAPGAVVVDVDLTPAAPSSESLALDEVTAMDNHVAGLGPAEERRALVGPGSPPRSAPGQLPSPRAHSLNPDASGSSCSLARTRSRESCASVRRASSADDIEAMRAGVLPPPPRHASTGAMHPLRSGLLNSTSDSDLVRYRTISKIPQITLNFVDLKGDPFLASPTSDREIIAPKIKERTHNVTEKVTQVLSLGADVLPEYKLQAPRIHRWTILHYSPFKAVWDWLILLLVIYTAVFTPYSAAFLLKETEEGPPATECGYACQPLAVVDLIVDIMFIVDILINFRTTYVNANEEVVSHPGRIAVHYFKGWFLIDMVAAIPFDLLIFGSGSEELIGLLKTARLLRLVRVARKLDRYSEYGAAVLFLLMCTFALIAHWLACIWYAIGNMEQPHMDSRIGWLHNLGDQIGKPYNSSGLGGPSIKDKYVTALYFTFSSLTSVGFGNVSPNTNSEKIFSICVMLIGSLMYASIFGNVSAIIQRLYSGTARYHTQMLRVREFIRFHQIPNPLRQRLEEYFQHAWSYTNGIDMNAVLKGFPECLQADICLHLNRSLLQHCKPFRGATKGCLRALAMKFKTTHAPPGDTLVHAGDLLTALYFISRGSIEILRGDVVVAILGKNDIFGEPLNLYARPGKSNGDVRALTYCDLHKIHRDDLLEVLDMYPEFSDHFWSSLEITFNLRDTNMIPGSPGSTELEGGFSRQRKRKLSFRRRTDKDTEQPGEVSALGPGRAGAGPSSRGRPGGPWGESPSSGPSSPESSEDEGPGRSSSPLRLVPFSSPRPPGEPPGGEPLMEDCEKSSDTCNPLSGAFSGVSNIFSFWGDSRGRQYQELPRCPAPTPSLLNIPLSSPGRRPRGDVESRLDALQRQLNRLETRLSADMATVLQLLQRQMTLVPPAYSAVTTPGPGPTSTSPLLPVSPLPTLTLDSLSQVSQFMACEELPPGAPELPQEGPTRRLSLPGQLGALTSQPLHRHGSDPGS

GI50 (HCT-116 [1]): 1700 nM | GI50 (U-937): 1250 nM | IC50 (Histone deacetylase): 433 nM
Structure (SMILES): O=C(NO)c1cnc(N2C[C@@H]3CN(S(=O)(=O)c4cc(C(F)(F)F)cc(C(F)(F)F)c4)C[C@@H]3C2)nc1
inhibition of growth at 10 µM (HeLa [2]): 42% | GI50 (HuT78): 700 nM

Drug uptake [3]: 215 nmol/kg | concentration at 4 h [4]: 25 nM | GI50 (HeLa [5]): 260 nM | inhibition (INH) (Cytochrome P450 2C19): Not Active | inhibition (INH) (Cytochrome P450 2A6): Not Active | Cmax [7]: 218 ng/mL | Papp [8]: 0.5 ×10⁻⁶ cm/s | Papp B→A [9]: 9.4 ×10⁻⁶ cm/s | inhibition (INH) (Cytochrome P450 1A2): Not Active | bioavailability [10]: 15% | Drug uptake [11]: 80 nmol/kg | IC50 (Cytochrome P450 2D6): 10000 nM | GI50 (HCT-116 [1]): 120 nM | remaining at 0.5 h, 10 µM [12]: 72% | Drug uptake (Spleen [13]): 500 nmol/kg | remaining at 0.5 h, 10 µM [14]: 45% | GI50 (U-937): 72 nM | IC50 (Histone deacetylase): 13 nM | Drug uptake (Spleen [15]): 1260 nmol/kg | concentration at 1 h [17]: 14 nM | Drug uptake (Spleen [18]): 620 nmol/kg | Cmax [19]: 31 ng/mL | inhibition (INH) (Cytochrome P450 3A4): Not Active | Drug uptake [23]: 154 nmol/kg | inhibition (INH) (Cytochrome P450 2C8): Not Active
Structure (SMILES): O=C(NO)c1cnc(N2C[C@H]3CN(Cc4ccc5ccccc5c4)C[C@H]3C2)nc1
T/C (HCT-116 [6]): 80% | IC50 [16]: 4100 nM | GI50 (HuT78): 79 nM | Activity (HCT-116 [20]): 28% | fold change (FC) (Mus musculus [21]): 2 | fold change (FC) (Mus musculus [22]): 2

GI50 (HeLa [5]): 940 nM | GI50 (HCT-116 [1]): 530 nM | GI50 (U-937): 980 nM | IC50 (Histone deacetylase): 123 nM
Structure (SMILES): O=C(NO)c1cnc(N2C[C@@H]3CN(S(=O)(=O)c4ccc(OC(F)(F)F)cc4)C[C@@H]3C2)nc1
GI50 (HuT78): 500 nM

GI50 (HeLa [5]): 1130 nM | GI50 (HCT-116 [1]): 740 nM | GI50 (U-937): 480 nM | IC50 (Histone deacetylase): 64 nM
Structure (SMILES): O=C(NO)c1cnc(N2C[C@@H]3CN(S(=O)(=O)c4ccc5ccccc5c4)C[C@@H]3C2)nc1
GI50 (HuT78): 300 nM
